Bioassay records as filed in PubChem BioAssay.
Compounds with a hit are over-represented: about 3.1% of the library has one in this group of screens.
KCNQ1 block – human KCNQ1 channel inhibition. AID 2642. P51787. 310,000 tested, 1.3% active. B-score at 10 µM. CHO-K1 KCNQ1, FluxOR thallium flux fluorescence; stronger effect = higher value;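 active = compounds whose thallium flux B-score, printed positive for inhibition, exceeds three library SD while starting fluorescence stays within three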;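 note: channel opened by potassium depolarization with thallium stimulus after 20 min compound exposure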
Target sequence (P51787 whole entry, looked up): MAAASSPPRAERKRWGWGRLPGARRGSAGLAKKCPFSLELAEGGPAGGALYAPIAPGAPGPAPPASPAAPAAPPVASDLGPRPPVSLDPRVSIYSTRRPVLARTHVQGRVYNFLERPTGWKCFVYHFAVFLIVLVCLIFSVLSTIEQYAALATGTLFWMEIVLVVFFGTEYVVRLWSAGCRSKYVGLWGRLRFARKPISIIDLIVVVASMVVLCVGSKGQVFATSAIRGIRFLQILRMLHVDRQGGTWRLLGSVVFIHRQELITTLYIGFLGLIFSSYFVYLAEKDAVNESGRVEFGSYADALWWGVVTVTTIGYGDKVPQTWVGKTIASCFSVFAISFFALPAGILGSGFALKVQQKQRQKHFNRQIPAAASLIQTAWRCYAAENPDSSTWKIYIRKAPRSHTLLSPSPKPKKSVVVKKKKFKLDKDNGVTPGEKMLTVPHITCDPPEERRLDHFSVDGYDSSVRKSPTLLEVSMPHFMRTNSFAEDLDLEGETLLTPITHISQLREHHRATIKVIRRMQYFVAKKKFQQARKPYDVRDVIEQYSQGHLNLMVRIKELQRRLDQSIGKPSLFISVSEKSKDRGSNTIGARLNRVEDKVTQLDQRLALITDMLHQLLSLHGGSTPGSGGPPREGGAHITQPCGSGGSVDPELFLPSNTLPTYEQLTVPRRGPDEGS
KCNQ1 pot – potentiates or activates the human KCNQ1 potassium channel; AID 2648; CHO-K1 KCNQ1, thallium flux FluxOR fluorescence; stronger effect = higher value; 310,000 tested, 0.35% active; B-score at 10 µM;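 active = fluorescence ratio B-score, a plate-corrected score, at least three library SD, with initial intensity B-score within 5 SD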
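assay system = CHO-K1 cells stably expressing KCNQ1 | medium = assay buffer, equal DMSO in all wells | timing = 37 °C overnight plating, 90-min dark dye load, 20-min compound pretreatment | measured by = kinetic FluxOR thallium fluorescence, 10-s 1-Hz baseline, 110-s post-stimulus read | measure = fluorescence change relative to baseline, converted to B score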
KCNK3 block – human KCNK3 channel inhibition, primary screen; CHO-KCNK3 thallium flux, FluxOR fluorescence; stronger effect = lower value; B-score at 10 µM; O14649; 340,000 tested, 0.84% active;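 active = B-score under library mean minus 4 SD, starting fluorescence ratio at most library mean plus 5 SD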;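 note: more negative B-score means stronger inhibition of thallium flux through KCNK3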
KCNK9 inh – inhibitors of human KCNK9 two-pore domain potassium channel; Q9NPC2; HEK293 KCNK9, FluxOR thallium flux fluorescence; stronger effect = lower value; B-score at 10 µM; 310,000 tested, 1.2% active;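 active = ratio B-score over 3 SD below the library mean, with starting fluorescence within 5 SD of its mean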;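 note: negative B-score means less thallium flux so channel inhibition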
hERG rescue – hERG (human) protection from proarrhythmic block. activation (rescue from dofetilide block), less the hit threshold, % at 10 µM. CHO-hERG, FluxOR thallium flux, dofetilide IC70 present. Q12809. 310,000 tested, 0.51% active. AID 1511;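 active = activation above the mean of controls blocked by dofetilide plus 5 SD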;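 note: thallium influx through hERG after potassium depolarization seen as dye fluorescence rise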
KCNQ1 inh valid – confirmation of human KCNQ1 potassium channel inhibitors; shares compounds with KCNQ1 block; KCNQ1 cell line, FluxOR thallium flux fluorescence; inhibition, % at 10 µM; 1,600 tested, 93% active; AID 588353;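 active = primary screen active, with duplicate mean exceeding buffer control mean plus 3 SD of buffer wells, cut at about 28% in these data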
CHO KCNQ1 ctr – KCNQ1 inhibitor counter-screen hit in parental CHO cells. 1,600 tested, 21% active. parental CHO-K1, FluxOR thallium flux fluorescence ratio; stronger effect = lower value; zero means no signal rise above baseline. fluorescence ratio (Tl flux) at 10 µM. shares compounds with KCNQ1 block;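 active = mean of duplicate thallium-flux fluorescence ratios in parental host cells more than 5 SD below the buffer control mean, cut at about 0.38 in these data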;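 note: ratio is peak minus minimum fluorescence divided by baseline fluorescence; actives read low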
KCNQ1 APC inh – human KCNQ1 inhibition validated by electrophysiology; AID 624120; 490 tested, 20% active; KCNQ1-CHO cells, automated patch clamp current; shares compounds with KCNQ1 block; calls only at 10 µM;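 active = KCNQ1 current drop exceeding 3 SD of negative control wells, seen in both duplicate runs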;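 note: steady state current during a 2 s step from -80 to +40 mV; negative values mean current inhibition and positive values mean potentiation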
KCNQ2 inh – rat KCNQ2 inhibition in KCNQ1 inhibitor specificity screen | 1,600 tested, 71% active | inhibition, % at 10 µM | shares compounds with KCNQ1 block | KCNQ2 cells, FluxOR thallium flux fluorescence | AID 651746;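 active = mean percent inhibition of the KCNQ2 thallium signal more than 5 SD above the buffer-only control wells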;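 note: KCNQ2 expressed in CHO cells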
KCNQ1 KCNE1 spec – human KCNQ1/KCNE1 inhibition in KCNQ1 specificity screen. AID 652147. shares compounds with KCNQ1 block. inhibition, % at 10 µM. 1,600 tested, 77% active. KCNQ1/KCNE1 cells, FluxOR thallium flux fluorescence;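 active = mean percent inhibition of duplicate wells above the buffer-only control mean plus 3 SD of those controls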
Large screens that a line does not name were inactive (follow-up assays come after a bar, where shown).

CC1CCN(CCCOc2ccc(Br)cc2Cl)CC1	KCNQ1 block 7 | KCNQ1 inh valid 62 | CHO KCNQ1 ctr inactive | KCNQ2 inh inactive | KCNQ1 KCNE1 spec 90%
Cc1ccc(S(=O)(=O)N2CCN(C(=O)C3CCN(c4ncnc5sc(C)c(C)c45)CC3)CC2)c(C)c1	none (no result: KCNQ1 block, KCNQ1 pot, KCNK9 inh, hERG rescue)
COc1cccc(Nc2nc(NCC3CCCO3)c3ccccc3n2)c1 (configuration not stated)	KCNQ1 block 6 | KCNQ1 inh valid 82 | CHO KCNQ1 ctr inactive | KCNQ2 inh 105% | KCNQ1 KCNE1 spec 152%
CC(C)(C)c1csc(NC(=O)C2COc3ccccc3O2)n1 (configuration not stated)	KCNQ1 block 7 | KCNQ1 inh valid 68 | CHO KCNQ1 ctr inactive | KCNQ2 inh 60% | KCNQ1 KCNE1 spec 80%
NNC(=O)c1cc2nc(-c3cccs3)cc(C(F)(F)F)n2n1	none
O=C(Nc1nc2c(s1)COc1ccccc1-2)c1cccs1	KCNQ1 block 7 | KCNQ1 inh valid 44 | CHO KCNQ1 ctr inactive | KCNQ2 inh 102% | KCNQ1 KCNE1 spec 64%
CC(=O)Nc1sc(/C(C#N)=C/c2ccc(Cl)c(Cl)c2)nc1-c1ccc(C)cc1	KCNQ1 block 16 | KCNQ1 inh valid active | CHO KCNQ1 ctr 0.23 | KCNQ2 inh inactive | KCNQ1 KCNE1 spec inactive
NS(=O)(=O)c1cccc(NC(=O)CSc2nnc(C3CC3)n2Cc2ccccc2)c1	none
CC(NS(=O)(=O)c1ccc(Cl)c(Cl)c1)C(=O)OCC(=O)Nc1ccc2c(c1)OCO2 (configuration not stated)	KCNQ1 block 6 | KCNQ1 inh valid inactive | CHO KCNQ1 ctr inactive | KCNQ2 inh 62% | KCNQ1 KCNE1 spec inactive
COc1ccc(C)cc1Nc1n[n+](-c2ccccc2)c(-c2ccc(N(C)C)cc2)s1	KCNQ1 block 15, KCNK9 inh -7.2 | KCNQ1 inh valid active | CHO KCNQ1 ctr 0.22 | KCNQ2 inh inactive | KCNQ1 KCNE1 spec inactive
CN(C)CCCN(C(=O)c1ccc2c(c1)CCCC2)c1nc2cc3c(cc2s1)OCO3	KCNQ1 block 7 | KCNQ1 inh valid 48 | CHO KCNQ1 ctr inactive | KCNQ2 inh 76% | KCNQ1 KCNE1 spec 36%
NC(N)=NC(=O)c1nc(Cl)c(N)nc1N	none
CCOC(=O)N1CCN(c2nc3ccccc3nc2C(C#N)S(=O)(=O)c2ccc(C)cc2)CC1 (configuration not stated)	KCNQ1 block 9 | KCNQ1 inh valid 61 | CHO KCNQ1 ctr inactive | KCNQ2 inh inactive | KCNQ1 KCNE1 spec 50%
Oc1ccc(-c2nc3ccccc3nc2-c2ccccc2)cc1	KCNQ1 block 7 | KCNQ1 inh valid 84.0 | CHO KCNQ1 ctr 0.379 | KCNQ2 inh 71.3% | KCNQ1 KCNE1 spec 109.5%
CC(C)(C)NC(=O)COC(=O)c1ccccc1Nc1ccc(SC(F)F)cc1	KCNQ1 block 6 | KCNQ1 inh valid 119 | CHO KCNQ1 ctr 0.37 | KCNQ2 inh 109% | KCNQ1 KCNE1 spec 158%
CN(C(=O)c1cccc(NC(=O)Cc2cccc(NC(=O)C3CCN(C(=O)c4ccccc4)CC3)c2)c1)C1CC1	none (no result: KCNQ1 block, KCNQ1 pot, KCNK9 inh, hERG rescue)
O=C1C(Nc2ccccc2)=C(N2CCCCC2)C(=O)c2ccccc21	none
COc1ccc(S(=O)(=O)n2nc(-n3c(C)ccc3C)c3c(F)cccc32)cc1OC	KCNQ1 block 9 | KCNQ1 inh valid 124 | CHO KCNQ1 ctr inactive | KCNQ1 APC inh inactive | KCNQ2 inh 107% | KCNQ1 KCNE1 spec 138%
Cn1nc(-c2ccccc2)cc1NC(=O)Nc1ccc(C(C)(C)C)cc1	KCNQ1 block 9 | KCNQ1 inh valid 72 | CHO KCNQ1 ctr inactive | KCNQ2 inh inactive | KCNQ1 KCNE1 spec 42%
CC(Nc1ccc(Cl)cc1)c1cc(Cl)ccc1O (configuration not stated)	KCNQ1 block 6 | KCNQ1 inh valid 124 | CHO KCNQ1 ctr inactive | KCNQ2 inh inactive | KCNQ1 KCNE1 spec 152%
CCCn1c2ccccc2c2cnn(CC(=O)NCCCN3C(C)CCCC3C)c(=O)c21 (configuration not stated)	none
Clc1ccc(-c2cc3ccccc3[nH]2)cc1	KCNQ1 block 6 | KCNQ1 inh valid 124 | CHO KCNQ1 ctr inactive | KCNQ2 inh inactive | KCNQ1 KCNE1 spec 98%
C=CCOC(=O)/C=C/C(=O)NC(N)=O	none
O=S(=O)(NC1CCCCC1Oc1ccccc1)c1ccc(Cl)cc1 (configuration not stated)	none
COc1ccc(OCC(=O)N2CCC3(CC2)CC(=O)c2ccccc2O3)cc1	none
Cc1nonc1NC(=O)CSc1nnc(-c2ccoc2C)n1-c1cccc(Cl)c1	KCNQ1 block 7 | KCNQ1 inh valid 34 | CHO KCNQ1 ctr inactive | KCNQ2 inh 70% | KCNQ1 KCNE1 spec 68%
Cc1cc(-c2ccc(S(=O)(=O)N(C)c3ccc(C)c(C)c3)s2)on1	KCNQ1 block 9 | KCNQ1 inh valid 128 | CHO KCNQ1 ctr 0.34 | KCNQ2 inh 143% | KCNQ1 KCNE1 spec 150%
CC(C)(C)c1ccc(COn2ccnc2)cc1	none
CC(=O)c1ccc(NC(=S)NC(C)CCc2ccccc2)cc1 (configuration not stated)	KCNQ1 block 7 | KCNQ1 inh valid 38 | CHO KCNQ1 ctr inactive | KCNQ2 inh inactive | KCNQ1 KCNE1 spec 41%
N#CC(c1ccccc1)(c1ncc(C(F)(F)F)cc1Cl)N1CCOCC1 (configuration not stated)	KCNQ1 block 6 | KCNQ1 inh valid 74 | CHO KCNQ1 ctr inactive | KCNQ2 inh 99% | KCNQ1 KCNE1 spec 84%
Cc1cc(C(=O)Nc2ccc(Nc3ccccc3)cc2)ccc1[N+](=O)[O-]	none
CC(=O)c1ccc(OC(=O)c2ccc(Br)o2)cc1	none
Cc1ccc(CNC(=O)CC2(CC3=NS(=O)(=O)c4ccccc4N3)CCCC2)cc1	none
O=C(Cc1nc2ccccc2[nH]1)c1ccc(Br)cc1	KCNQ1 block 6 | KCNQ1 inh valid 52 | CHO KCNQ1 ctr inactive | KCNQ2 inh 72% | KCNQ1 KCNE1 spec 51%
COc1cc(C)ccc1OCCOCCOc1ccccc1Br	none
CC(C)Cc1nnc(NC(=O)c2cc(-c3ccccc3)nc3ccccc23)s1	KCNQ1 block 6 | KCNQ1 inh valid 121 | CHO KCNQ1 ctr inactive | KCNQ2 inh 80% | KCNQ1 KCNE1 spec 143%
CCCCn1c(NC(=O)c2ccccc2)c(C#N)c2nc3ccccc3nc21	none (no result: KCNQ1 block, KCNQ1 pot, KCNK9 inh, hERG rescue)
Cc1ccc(S(=O)(=O)N(C)CC(=O)Nc2nc3ccccc3s2)cc1	none
